Results: the array DNA melting data of Ke et al. (doi:10.1101/2024.01.08.574731)

How the values were obtained:
[1] = melting temperature; fluorescence melt of hairpins on a sequencing array, two-state fit, raised by 9.35 °C to match UV melts; settings: sodium 0.088 M
Summary of the method: (§1)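 Library hairpins on a sequenced MiSeq flow cell carried annealed Cy3 and quencher oligos, and their Cy3 fluorescence was imaged in 50 mM Na-HEPES pH 8.0 with 25 mM NaCl, in 2.5 °C steps up to 60 °C. Signals were normalised to Cy3 before quenching and to control constructs. Melting temperature and folding enthalpy were obtained from bootstrapped two-state fits, combined by inverse-variance weighting across four replicates, and the fitted temperatures were then raised by 9.35 °C to match UV melts.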

[2] = folding enthalpy; higher = less favourable; fluorescence melt of hairpins on a sequencing array, two-state fit; settings: sodium 0.088 M
Summary of the method: as §1

## GAGCGGGGAAACCTGCTC ((((.((....)).))))
[1]
  Tm: 57.3 °C
[2]
  folding enthalpy: -30.6 kcal/mol

## GAGCGTCCGAAAGGACTC (((..(((....))))))
[1]
  Tm: 30.7 °C
[2]
  folding enthalpy: -7.91 kcal/mol

## GAGCGTGGAAACACACTC (((.(((....))).)))
[1]
  Tm: 45.9 °C
[2]
  folding enthalpy: -30.5 kcal/mol

## GAGCGTGGAAACACGTTC ((.((((....)))).))
[1]
  Tm: 52.5 °C
[2]
  folding enthalpy: -24.7 kcal/mol

## GAGCGTGGAAACATGCTC ((((.((....)).))))
[1]
  Tm: 55 °C
[2]
  folding enthalpy: -55.5 kcal/mol

## GAGCGTGGAAACGCGTTC ((.((.(....).)).))
[1]
  Tm: 51.7 °C
[2]
  folding enthalpy: -12.1 kcal/mol

## GAGCTACGAAAGTATCTC (((.(((....))).)))
[1]
  Tm: 36.9 °C
[2]
  folding enthalpy: -25.1 kcal/mol

## GAGCTCGCGAAAGCGCTC (((..(((....))))))
[1]
  Tm: 41.8 °C
[2]
  folding enthalpy: -14.2 kcal/mol

## GAGCTCGGAAACAAGCTC (((((.(....).)))))
[1]
  Tm: 43 °C
[2]
  folding enthalpy: -30 kcal/mol

## GAGCTCGGAAACGAGCCC (.(((((....))))).)
[1]
  Tm: 59.5 °C
[2]
  folding enthalpy: -7.56 kcal/mol

## GAGCTCGGAAACGAGTTC ((.((((....)))).))
[1]
  Tm: 53 °C
[2]
  folding enthalpy: -29.1 kcal/mol

## GAGCTCGGAAACGGGCTC ((((.((....)).))))
[1]
  Tm: 60.7 °C
[2]
  folding enthalpy: -44.2 kcal/mol

## GAGCTGAAAAGCTC (((((....)))))
[1]
  Tm: 57.2 °C
[2]
  folding enthalpy: -27.2 kcal/mol

## GAGCTGCCGAAAGGCCTC (((..(((....))))))
[1]
  Tm: 32.7 °C
[2]
  folding enthalpy: -11.3 kcal/mol

## GAGCTGCGAAAGCAACTC (((.(((....))).)))
[1]
  Tm: 51.2 °C
[2]
  folding enthalpy: -31.8 kcal/mol

## GAGCTGGCGAAAGCCCTC (((..(((....))))))
[1]
  Tm: 36.6 °C
[2]
  folding enthalpy: -5.81 kcal/mol

## GAGCTGGGAAACTAGCTC (((((.(....).)))))
[1]
  Tm: 52.5 °C
[2]
  folding enthalpy: -38.7 kcal/mol

## GAGCTTGAAAAAGCTC ((((((....))))))
[1]
  Tm: 58.1 °C
[2]
  folding enthalpy: -41.6 kcal/mol

## GAGCTTGCGAAAGCACTC (((..(((....))))))
[1]
  Tm: 39.7 °C
[2]
  folding enthalpy: -10.9 kcal/mol

## GAGGACGAAAGTCAGCTC ((((((....)))..)))
[1]
  Tm: 42 °C
[2]
  folding enthalpy: -15 kcal/mol

## GAGGACGAAAGTCATCTC ((((((....)))..)))
[1]
  Tm: 51.8 °C
[2]
  folding enthalpy: -19.1 kcal/mol

## GAGGACGAAAGTCCACTC ((((((....)))..)))
[1]
  Tm: 52.4 °C
[2]
  folding enthalpy: -12.7 kcal/mol

## GAGGACGAAAGTCCGCTC ((((((....)))..)))
[1]
  Tm: 67.5 °C
[2]
  folding enthalpy: -12.1 kcal/mol

## GAGGACGGAAACGTCTTC ((.((((....)))).))
[1]
  Tm: 47.3 °C
[2]
  folding enthalpy: -17.8 kcal/mol

## GAGGAGAAATCCTC (((((....)))))
[1]
  Tm: 43.4 °C
[2]
  folding enthalpy: -21.8 kcal/mol

## GAGGAGCGAAAGCTCTC (((.(((....))))))
[1]
  Tm: 48.2 °C
[2]
  folding enthalpy: -9.17 kcal/mol

## GAGGAGCGAAAGCTGCTC (((.(((....))).)))
[1]
  Tm: 63.7 °C
[2]
  folding enthalpy: -34 kcal/mol

## GAGGAGGAAACTCCTC ((((((....))))))
[1]
  Tm: 55.9 °C
[2]
  folding enthalpy: -31.2 kcal/mol

## GAGGCAGGAAACTACCTC ((((.((....)).))))
[1]
  Tm: 40.3 °C
[2]
  folding enthalpy: -26.9 kcal/mol

## GAGGCAGGAAACTGCCCC (.(((((....))))).)
[1]
  Tm: 44.2 °C
[2]
  folding enthalpy: -9.1 kcal/mol

## GAGGCAGGAAACTGCTTC ((.((((....)))).))
[1]
  Tm: 47.7 °C
[2]
  folding enthalpy: -18 kcal/mol

## GAGGCCCGAAAGGGCTC (((.(((....))))))
[1]
  Tm: 57.9 °C
[2]
  folding enthalpy: -9.95 kcal/mol

## GAGGCCGAAAGGCAACTC ((((((....)))..)))
[1]
  Tm: 46.7 °C
[2]
  folding enthalpy: -14.2 kcal/mol

## GAGGCCGAAAGGCGCTC ((((((....))).)))
[1]
  Tm: 57 °C
[2]
  folding enthalpy: -13.8 kcal/mol

## GAGGCCGAAAGGCTCCTC ((((((....)))..)))
[1]
  Tm: 40.8 °C
[2]
  folding enthalpy: -10.2 kcal/mol

## GAGGCCGGAAACGGTCTC (((.(((....))).)))
[1]
  Tm: 64.8 °C
[2]
  folding enthalpy: -36 kcal/mol

## GAGGCGGCGAAAGCCCTC (((..(((....))))))
[1]
  Tm: 43.1 °C
[2]
  folding enthalpy: -11 kcal/mol

## GAGGCGGGAAACCACCCC (.((.((....)).)).)
[1]
  Tm: 27.8 °C
[2]
  folding enthalpy: -13.6 kcal/mol

## GAGGCGGGAAACCGTCTC (((.(((....))).)))
[1]
  Tm: 56.8 °C
[2]
  folding enthalpy: -38.3 kcal/mol

## GAGGCGGGAAACTGCCTC (((((.(....).)))))
[1]
  Tm: 61.1 °C
[2]
  folding enthalpy: -39.1 kcal/mol

## GAGGCTCCGAAAGGACTC (((..(((....))))))
[1]
  Tm: 34.4 °C
[2]
  folding enthalpy: -15.5 kcal/mol

## GAGGGAGGAAACTCCCTC (((((((....)))))))
[1]
  Tm: 62.9 °C
[2]
  folding enthalpy: -41.1 kcal/mol

## GAGGGCCGAAAGGCCTC (((.(((....))))))
[1]
  Tm: 52.6 °C
[2]
  folding enthalpy: -9.74 kcal/mol

## GAGGGCCGAAAGGCTCTC (((.(((....))).)))
[1]
  Tm: 67 °C
[2]
  folding enthalpy: -30.6 kcal/mol

## GAGGGCGAAAGCCAGCTC ((((((....)))..)))
[1]
  Tm: 46.7 °C
[2]
  folding enthalpy: -13.7 kcal/mol

## GAGGGCGAAAGCCATCTC ((((((....)))..)))
[1]
  Tm: 65.6 °C
[2]
  folding enthalpy: -16.2 kcal/mol

## GAGGGCGAAAGCCCCCTC ((((((....)))..)))
[1]
  Tm: 42.7 °C
[2]
  folding enthalpy: -7.33 kcal/mol

## GAGGGCGAAAGCCTCCTC ((((((....)))..)))
[1]
  Tm: 40.5 °C
[2]
  folding enthalpy: -9.66 kcal/mol

## GAGGGCGAAAGCCTCTC ((((((....))).)))
[1]
  Tm: 53.2 °C
[2]
  folding enthalpy: -16.1 kcal/mol

## GAGGGCGAAAGCCTTCTC ((((((....)))..)))
[1]
  Tm: 52 °C
[2]
  folding enthalpy: -16.6 kcal/mol

## GAGGGCGCGAAAGCGCTC (((..(((....))))))
[1]
  Tm: 42.5 °C
[2]
  folding enthalpy: -7.69 kcal/mol

## GAGGGCGGAAACACCCCC (.(((.(....).))).)
[1]
  Tm: 30.9 °C
[2]
  folding enthalpy: -16.4 kcal/mol

## GAGGGCGGAAACGCTCTC (((.(((....))).)))
[1]
  Tm: 57.2 °C
[2]
  folding enthalpy: -31.9 kcal/mol

## GAGGGGGGAAACCCCCCC (.(((((....))))).)
[1]
  Tm: 52.5 °C
[2]
  folding enthalpy: -8.39 kcal/mol

## GAGGTACGAAAGTACTC (((.(((....))))))
[1]
  Tm: 45.8 °C
[2]
  folding enthalpy: -13.6 kcal/mol

## GAGGTACGAAAGTAGCTC (((.(((....))).)))
[1]
  Tm: 57.9 °C
[2]
  folding enthalpy: -44.4 kcal/mol

## GAGGTACGAAAGTATCTC (((.(((....))).)))
[1]
  Tm: 50.5 °C
[2]
  folding enthalpy: -32.3 kcal/mol

## GAGGTAGGAAACTACCCC (.(((((....))))).)
[1]
  Tm: 39.1 °C
[2]
  folding enthalpy: -12.1 kcal/mol

## GAGGTAGGAAACTACCTC (((((((....)))))))
[1]
  Tm: 60 °C
[2]
  folding enthalpy: -37.2 kcal/mol

## GAGGTCGGAAACGACCCC (.(((((....))))).)
[1]
  Tm: 48.3 °C
[2]
  folding enthalpy: -9.23 kcal/mol

## GAGGTCGGAAACGACTTC ((.((((....)))).))
[1]
  Tm: 48.6 °C
[2]
  folding enthalpy: -20.9 kcal/mol

## GAGGTGACGAAAGTCCTC (((..(((....))))))
[1]
  Tm: 34.9 °C
[2]
  folding enthalpy: -17.6 kcal/mol

## GAGGTGGGAAACCACTTC ((.((((....)))).))
[1]
  Tm: 46 °C
[2]
  folding enthalpy: -21.4 kcal/mol

## GAGGTGGGAAACCGCCTC ((((.((....)).))))
[1]
  Tm: 57.1 °C
[2]
  folding enthalpy: -46.9 kcal/mol

## GAGGTTCCGAAAGGACTC (((..(((....))))))
[1]
  Tm: 31.6 °C
[2]
  folding enthalpy: -14.9 kcal/mol

## GAGGTTGCGAAAGCACTC (((..(((....))))))
[1]
  Tm: 33.9 °C
[2]
  folding enthalpy: -11.3 kcal/mol

## GAGGTTGGAAACAGTCTC (((..((....))..)))
[1]
  Tm: 25.6 °C
[2]
  folding enthalpy: -10.1 kcal/mol

## GAGTAACCGAAAGGTCTC (((..(((....))))))
[1]
  Tm: 33.2 °C
[2]
  folding enthalpy: -16.7 kcal/mol
